Measurements gathered from unrelated publications.
Each line is one published result; the experiments were not run side by side.
Target: Cytochrome P450 2C19 (CYP2C19, Homo sapiens, UniProt P33261)
Observed: enzyme activity
Mode: inhibitor

| SMILES | technique | host | matrix | IC50 [µM] |
| --- | --- | --- | --- | --- |
| COc1ccc2[nH]c([S+]([O-])Cc3ncc(C)c(OC)c3C)nc2c1 (stereo not drawn) | fluorescence | – | – | 32 |
| CN(Cc1cnc2nc(N)nc(N)c2n1)c1ccc(C(=O)N2CCCCC2)cc1 | luciferase | – | – | 16.2 |
| C[C@H]1CN(c2n[nH]c3nc(N[C@H]4CC[C@H](NS(=O)(=O)CCC(F)(F)F)CC4)ncc23)CCO1 | – | – | – | > 100 |
| C=CC(=O)Nc1cc(Nc2nccc(Nc3cc(Cl)c(F)cc3C(C)(C)O)n2)c(OC)cc1N1CC[C@@H](N(C)C)C1 | – | human | liver microsomes | > 30 |
| CCN(Cc1cnc2nc(N)nc(N)c2n1)c1ccc(C(=O)c2ccccc2)cc1 | luciferase | – | – | 0.282 |
| CCC(C)(C)C(=O)O[C@H]1C[C@@H](C)C=C2C=C[C@H](C)[C@H](CC[C@@H](O)C[C@@H](O)CC(=O)O)[C@H]21 | fluorescence | – | – | > 100 |
| C#CCN(Cc1cnc2nc(N)nc(N)c2n1)c1ccc(C(=O)N2CCC(C(=O)OC)CC2)cc1 | luciferase | – | – | 9.77 |
| COc1ccc2c(Cc3ccccc3F)c3[n+](cc2c1OC)CCc1cc2c(cc1-3)OCO2 | – | – | – | > 10 |
| Cc1ccc2nc(-c3ccccc3)c(CNc3ccc(F)cc3)n2c1 | – | – | – | 0.93 |
| CCCCCNC(=N)N/N=C/c1c[nH]c2ccc(OC)cc12 | fluorescence | – | – | 1.17 |
| COC(=O)C1CCN(C(=O)c2ccc(N(Cc3ccccc3)Cc3cnc4nc(N)nc(N)c4n3)cc2)CC1 | luciferase | – | – | 0.195 |
| COc1ccc2cc3[n+](cc2c1OC)CCc1cc2c(cc1-3)OCO2 | – | – | – | > 10 |
